Test results as given in publication PMC7113734 (Antiviral Research, 2016).
Where two headings read alike, the source gives them in different places.

How the values were obtained:
[1] = in vitro; details: human, CC50 (cytotoxic concentration), fresh human PBMCs
[2] = tested on: HIV strain 92US727; experiment: Cell-to-cell virus transmission assay in fresh human PBMCs; format: cell-based, HIV-1
Outline: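 HIV-infected fresh human PBMCs treated 3 days with six concentrations of test compound. Passaged every 3 days for three passages at fixed compound concentration; 80% of culture volume replaced with fresh compound-containing medium and uninfected cells. Cell-free supernatants collected on sub-culture days for RT activity and extracellular p24 antigen. TCID50 per passage by endpoint dilution.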

[3] = tested on: HIV attachment to HeLa-CD4-LTR-β-gal cells; experiment: Attachment inhibition assay; format: cell-based, HIV-1; details: Human immunodeficiency virus 1, read-out: Attachment inhibition EC50 ± SD
[4] = biological target: HIV-1 integrase (Human immunodeficiency virus type 1 group M subtype B, UniProt P04585); experiment: HIV-1 integrase inhibition assay; format: biochemical
[5] = biological target: hERG (Homo sapiens, UniProt Q12809); experiment: Standard hERG test for cardiotoxicity
[6] = tested on: HIVIIIB; experiment: Cell-to-cell virus transmission assay in CEM-SS cells; format: cell-based, HIV-1
[7] = tested on: HL2/3 cells expressing HIV-1 gp120 and gp41 fusing with HeLa-CD4-LTR-β-gal cells; experiment: Fusion inhibition assay; format: cell-based; details: Human immunodeficiency virus 1, HL2/3, read-out: Fusion inhibition EC50 ± SD
Outline: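 HeLa-CD4-LTR-β-Gal cells incubated with test compound for 1 h at 37°C/5% CO2, then co-cultured 48 h with HL2/3 cells. Cells lysed and β-galactosidase expression measured by chemiluminescent Gal-Screen.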

[8] = tested on: MT-4 cells; experiment: Toxicity to MT-4 cells; format: cell-based; details: all assays
[9] = tested on: drug-resistant HIV-1 strains; experiment: Antiviral activity against drug-resistant HIV-1 strains in MT-4; format: cell-based; details: MT-4
[10] = tested on: clinical HIV-1 subtype B virus 92US723; experiment: Antiviral activity with added serum proteins in fresh human PBMCs; format: cell-based; details: 50% human serum, AAGP or HSA vs medium only
[11] = tested on: IIIB strain of HIV-1 in CEM-SS cells; experiment: Combination drug interaction evaluation; format: cell-based
Outline: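 CEM-SS cells infected with HIV-1 IIIB; inhibition of cytopathic effect measured for the test compound in two-drug combinations with known anti-HIV agents. Efficacy and toxicity analysed by Prichard–Shipman MacSynergy II. Expected additive inhibition computed from each agent's single-agent dose–response; inhibition above expected at each concentration calculated at 95%, 99% and 99.9% confidence. −99 to −51 μM2% scored antagonistic; <−100 highly antagonistic.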

[12] = biological target: HIV-1 protease (Human immunodeficiency virus type 1 group M subtype B, UniProt P04585); experiment: HIV-1 protease inhibition assay; format: biochemical
[13] = tested on: HIV-1IIIB; experiment: Drug-resistant virus selection by serial dose escalation; format: cell-based; details: fourteen passages, CEM-SS cells
[14] = biological target: wild type HIV-1 RT (Human immunodeficiency virus type 1 group M subtype B, UniProt P04585); experiment: Biochemical RT inhibition assay
[15] = Pharmacokinetics in rats; format: in vivo; details: male, Sprague-Dawley, rat, plasma
Outline: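 Male Sprague-Dawley rats, n = 3 per route. Prodrug given as IV bolus (50 mg/kg, 12.5 mg/mL in 5% DMSO/50% PEG300 in saline) or PO (1000 mg/kg, […] in 2% CMC suspension). Blood sampled over 24 h into sodium fluoride plus citric acid, kept on wet ice <10 min, then centrifuged at 4 °C. Plasma stored at −80 °C; prodrug and active metabolite quantified by UPLC-MS/MS (prodrug LLOQ 0.10 ng/mL).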

[16] = tested on: HIV-1IIIB; experiment: Antiviral activity with added serum proteins in CEM-SS cells; format: cell-based
[17] = tested on: cytochrome P450 enzymes; experiment: Inhibition of cytochrome P450 enzymes; format: in vitro ADME
[18] = tested on: drug resistant clinical HIV isolates; experiment: Antiviral activity against drug-resistant HIV-1 in PBMCs; format: cell-based; details: Human immunodeficiency virus 1, PBMC

Chain of hERG (Q12809 whole entry): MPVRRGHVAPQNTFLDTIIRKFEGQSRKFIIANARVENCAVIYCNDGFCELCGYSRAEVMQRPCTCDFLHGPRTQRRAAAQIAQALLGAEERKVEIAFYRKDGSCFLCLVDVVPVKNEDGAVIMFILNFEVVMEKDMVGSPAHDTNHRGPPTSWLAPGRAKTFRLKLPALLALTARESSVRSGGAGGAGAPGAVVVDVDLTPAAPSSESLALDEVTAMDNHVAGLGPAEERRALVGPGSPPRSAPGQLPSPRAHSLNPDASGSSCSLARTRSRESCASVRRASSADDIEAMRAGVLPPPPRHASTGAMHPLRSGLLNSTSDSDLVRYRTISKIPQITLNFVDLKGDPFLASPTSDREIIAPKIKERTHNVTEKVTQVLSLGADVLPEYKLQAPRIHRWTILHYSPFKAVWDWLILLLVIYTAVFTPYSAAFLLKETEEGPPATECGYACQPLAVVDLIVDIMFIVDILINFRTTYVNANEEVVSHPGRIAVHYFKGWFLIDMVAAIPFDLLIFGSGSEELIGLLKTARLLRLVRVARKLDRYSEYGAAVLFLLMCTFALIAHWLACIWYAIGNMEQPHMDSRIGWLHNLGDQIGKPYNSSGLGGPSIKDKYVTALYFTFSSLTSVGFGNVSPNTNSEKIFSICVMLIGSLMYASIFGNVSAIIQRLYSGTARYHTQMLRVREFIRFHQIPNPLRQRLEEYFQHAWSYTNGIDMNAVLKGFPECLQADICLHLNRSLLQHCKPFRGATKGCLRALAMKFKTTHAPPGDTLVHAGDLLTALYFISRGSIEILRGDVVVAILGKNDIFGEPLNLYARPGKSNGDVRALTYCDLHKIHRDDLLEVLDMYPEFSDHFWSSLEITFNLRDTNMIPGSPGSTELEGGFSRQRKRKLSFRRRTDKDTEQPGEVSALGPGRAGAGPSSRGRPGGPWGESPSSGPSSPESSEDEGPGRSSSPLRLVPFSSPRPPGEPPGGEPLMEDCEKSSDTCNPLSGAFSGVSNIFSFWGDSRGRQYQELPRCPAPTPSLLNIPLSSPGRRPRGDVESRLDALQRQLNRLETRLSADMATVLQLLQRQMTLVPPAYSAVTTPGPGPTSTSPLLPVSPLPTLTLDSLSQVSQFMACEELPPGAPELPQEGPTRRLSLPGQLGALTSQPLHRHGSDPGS

With `CCCC(=O)OCSc1ccccc1C(=O)NCCC(N)=O` [NS1040, ((2-((3-amino-3-oxopropyl)carbamoyl)phenyl)thio)methyl butyrate] the CC50 [1] was greater than 216 µM, the RT ([2]; Passage 1, 5 μM) was 222 cpm and the TCID50/mL ([2]; Passage 1, 5 μM) was 4.18 × 10^2 TCID50/mL. The p24 ([2]; Passage 1, 5 μM) was 766 pg/mL, the RT ([2]; Passage 2, 5 μM) was 595 cpm and the TCID50/mL ([2]; Passage 2, 5 μM) was 6.86 × 10^3 TCID50/mL. For the same molecule, the p24 ([2]; Passage 2, 5 μM) was 1731 pg/mL, the RT ([2]; Passage 3, 5 μM) was 9728 cpm and the TCID50/mL ([2]; Passage 3, 5 μM) was 6.52 × 10^4 TCID50/mL. For the same molecule, the p24 ([2]; Passage 3, 5 μM) was 61,967 pg/mL, the EC50 [3] was greater than 100 µM and the EC50 [4] was greater than 100 µM. The “hERG test for cardiotoxicity” value [5] was “negative”, the “fold less effective than MDH-1-38 at reducing cell to cell HIV transmission” value [6] was “approximately 3 fold” and the RT ([6]; Passage 1, 2 μM) was 27 cpm. For the same molecule, the TCID50/mL ([6]; Passage 1, 2 μM) was 0 TCID50/mL, the p24 ([6]; Passage 1, 2 μM) was 725 pg/mL and the RT ([6]; Passage 2, 2 μM) was 1063 cpm. The p24 ([6]; Passage 2, 2 μM) was 85,803 pg/mL, the RT ([6]; Passage 3, 2 μM) was 7036 cpm and the TCID50/mL ([6]; Passage 3, 2 μM) was 1.31 × 10^4 TCID50/mL. The p24 ([6]; Passage 3, 2 μM) was 1,570,937 pg/mL, the EC50 [7] was greater than 100 µM and the “non-toxic up to high test concentration” value [8] was greater than 100 µM. It also gave an EC50 ([9]; Human immunodeficiency virus 1, read-out: Mean EC50 ± SD, AZT- and NNRTI-resistant, RT 4xAZT/L100I) of 3.54 ± 2.02 µM, an EC50 ([9]; Human immunodeficiency virus 1, read-out: Mean EC50 ± SD, AZT- and NNRTI-resistant, RT 4xAZT/Y181C) of 5.24 ± 0.18 µM and an EC50 ([9]; Human immunodeficiency virus 1, read-out: Mean EC50 ± SD, AZT-resistant, RT 4xAZT (D67N/K70R/T215Y/K219Q)) of 4.24 ± 0.91 µM. For the same molecule, the EC50 ([9]; Human immunodeficiency virus 1, read-out: Mean EC50 ± SD, Atazanavir-resistant, PR I50L) was 1.27 ± 0.19 µM, the EC50 ([9]; Human immunodeficiency virus 1, read-out: Mean EC50 ± SD, Didanosine-resistant, RT L74V) was 4.59 ± 0.61 µM and the EC50 ([9]; Human immunodeficiency virus 1, read-out: Mean EC50 ± SD, Enfuviritide-resistant, Env V38A/N126K) was 5.48 ± 0.01 µM. For the same molecule, the EC50 ([9]; Human immunodeficiency virus 1, read-out: Mean EC50 ± SD, Indinavir-, Ritonavir-resistant, PR I84V) was 3.33 ± 0.44 µM, the EC50 ([9]; Human immunodeficiency virus 1, read-out: Mean EC50 ± SD, Indinavir-, Ritonavir-resistant, PR V82A) was 6.73 ± 1.06 µM and the EC50 ([9]; Human immunodeficiency virus 1, read-out: Mean EC50 ± SD, Indinavir-, Ritonavir-resistant, PR V82F/I84V) was 3.52 ± 1.7 µM. For the same molecule, the EC50 ([9]; Human immunodeficiency virus 1, read-out: Mean EC50 ± SD, Lamivudine-resistant, RT M184V) was 3.5 ± 1.1 µM, the EC50 ([9]; Human immunodeficiency virus 1, read-out: Mean EC50 ± SD, NNRTI-resistant, RT K103N/Y181C) was 5.19 ± 0.06 µM and the EC50 ([9]; Human immunodeficiency virus 1, read-out: Mean EC50 ± SD, NNRTI-resistant, RT K103N) was 5.02 ± 0.14 µM. For the same molecule, the EC50 ([9]; Human immunodeficiency virus 1, read-out: Mean EC50 ± SD, NNRTI-resistant, RT L100I) was 1.61 ± 0.41 µM, the EC50 ([9]; Human immunodeficiency virus 1, read-out: Mean EC50 ± SD, NNRTI-resistant, RT V106A) was 4.07 ± 0.78 µM and the EC50 ([9]; Human immunodeficiency virus 1, read-out: Mean EC50 ± SD, NNRTI-resistant, RT V108I) was 4.7 ± 0.17 µM. The EC50 ([9]; Human immunodeficiency virus 1, read-out: Mean EC50 ± SD, NNRTI-resistant, RT V179D) was 5.01 ± 0.31 µM, the EC50 ([9]; Human immunodeficiency virus 1, read-out: Mean EC50 ± SD, NNRTI-resistant, RT Y181C) was 4.52 ± 1.07 µM and the EC50 ([9]; Human immunodeficiency virus 1, read-out: Mean EC50 ± SD, NNRTI-resistant, RT Y188C) was 4.72 ± 0.55 µM. For the same molecule, the EC50 ([9]; Human immunodeficiency virus 1, read-out: Mean EC50 ± SD, Raltegravir-resistant, IN Q148H/G140S) was 4.16 ± 0.26 µM, the EC50 ([9]; Human immunodeficiency virus 1, read-out: Mean EC50 ± SD, Saquinavir-resistant, PR G48V/L90M) was 1.1 ± 0.32 µM and the EC50 ([9]; Human immunodeficiency virus 1, read-out: Mean EC50 ± SD, Tenofovir-resistant, RT K65R) was 5.21 ± 0.08 µM. For the same molecule, the “change in antiviral activity with serum protein additives” value [10] was “no significant change in antiviral activity”, the mean synergy volume ([11]; in combination with amprenavir) was 111 ± 27.8 μM^2% and the mean synergy volume ([11]; in combination with enfuviritide) was 115 ± 39.5 μM^2%. The mean synergy volume ([11]; in combination with lamivudine) was 180 ± 128 μM^2%, the mean synergy volume ([11]; in combination with lopinavir) was 212 ± 62.2 μM^2% and the mean synergy volume ([11]; in combination with nelfinavir) was 282 ± 61.5 μM^2%. For the same molecule, the mean synergy volume ([11]; in combination with ritonavir) was 143 ± 33.5 μM^2%, the mean synergy volume ([11]; in combination with stavudine) was 110 ± 68 μM^2% and the EC50 [12] was greater than 100 µM. The “selection of resistant virus” value [13] was “did not result in resistance”, the EC50 [14] was greater than 100 µM and the concentration at 1 h ([15]; iv, 50 mg/kg) was less than 0.1 ng/mL. The concentration at 0.75 h ([15]; po, 1000 mg/kg) was less than 0.1 ng/mL, the “fold decrease in potency” value ([16]; in the presence of 50% human AB serum) was roughly 4.5 fold and the “fold decrease in potency” value ([16]; in the presence of HSA (10 mg/mL)) was “did not exhibit a significant decrease in potency”. For the same molecule, the “inhibition of cytochrome P450 enzymes” value [17] was “neither NS1040 nor MDH-1-38 had significant inhibitory activity”, the EC50 ([18]; read-out: PBMC/HIV-1 EC50 ± SD, Multi-drug resistant AD. MDR) was 7.21 ± 4.38 µM and the EC50 ([18]; read-out: PBMC/HIV-1 EC50 ± SD, Multi-drug resistant MDR769) was 4.77 ± 0.95 µM. The EC50 ([18]; read-out: PBMC/HIV-1 EC50 ± SD, NNRTI-resistant A17R) was 10 ± 4.78 µM, the EC50 ([18]; read-out: PBMC/HIV-1 EC50 ± SD, NNRTI-resistant N119) was 5.9 ± 1.31 µM and the EC50 ([18]; read-out: PBMC/HIV-1 EC50 ± SD, PI-resistant 144-44) was 8.38 ± 5.4 µM. For the same molecule, the EC50 ([18]; read-out: PBMC/HIV-1 EC50 ± SD, PI-resistant 1002-60) was 3.66 ± 0.28 µM, the EC50 ([18]; read-out: PBMC/HIV-1 EC50 ± SD, PI-resistant 1022-48) was 3.45 ± 2.26 µM and the EC50 ([18]; read-out: PBMC/HIV-1 EC50 ± SD, PI-resistant 1026-60) was 3.29 ± 0.57 µM. It also gave an EC50 ([18]; read-out: PBMC/HIV-1 EC50 ± SD, PI-resistant 1064-52) of 2.62 ± 1.87 µM and an EC50 ([18]; read-out: PBMC/HIV-1 EC50 ± SD, Wild Type 92US727) of 5.58 ± 0.12 µM.
